Legend:
[1] = target: T1, hD4R (Homo sapiens, UniProt P21917); experiment: D4R competitive radioligand binding
T1 sequence (P21917 1-419): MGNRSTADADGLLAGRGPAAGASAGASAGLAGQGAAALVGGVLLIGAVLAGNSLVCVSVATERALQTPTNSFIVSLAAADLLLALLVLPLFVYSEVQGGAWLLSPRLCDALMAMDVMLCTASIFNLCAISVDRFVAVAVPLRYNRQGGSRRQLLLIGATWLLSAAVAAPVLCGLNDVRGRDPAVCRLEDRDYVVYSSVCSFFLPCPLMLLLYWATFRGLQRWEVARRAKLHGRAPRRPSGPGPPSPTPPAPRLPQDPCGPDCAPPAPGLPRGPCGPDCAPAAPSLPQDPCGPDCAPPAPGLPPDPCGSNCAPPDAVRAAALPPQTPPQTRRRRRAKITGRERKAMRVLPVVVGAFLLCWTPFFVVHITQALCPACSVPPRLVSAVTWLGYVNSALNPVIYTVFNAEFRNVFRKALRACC
Method in brief: (§1)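 Ki from competitive inhibition of radioligand binding in membranes from HEK293 cells stably expressing the human receptor. [3H]N-methylspiperone was used for D2R, D3R and D4R, and [3H]SCH23390 for D1R and D5R.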

[2] = system: 6-OHDA mouse model; conditions: 6-OHDA mouse model ref 13; cited from earlier work
[3] = Mouse liver microsome stability / intrinsic clearance; format: in vitro ADME; conditions: for CLint scaled: mouse, liver microsomes
[4] = Human plasma protein binding; format: in vitro ADME; conditions: fraction unbound
[5] = Metabolite ID study; format: in vitro ADME
[6] = Human liver microsome stability / intrinsic clearance; format: in vitro ADME; conditions: for CLint scaled: human, liver microsomes
[7] = In vivo rat cassette PK; conditions: iv, 0.25 mg/kg
[8] = system: other dopamine receptors (D1-3,5); experiment: Binding at other dopamine receptors; design: species or system human
Method in brief: as §1

[9] = Mouse plasma stability; format: in vitro ADME

Compound	CLint scaled [3]	CLint scaled [6]	also measured
Fc1cccc(CO[C@H]2CCCN(Cc3ncn4ccccc34)C2)c1 [Compound 8n]	–	–	D4 activity [1]: much less active or inactive
FC(F)(F)Oc1cccc(CO[C@H]2CCCN(Cc3ncc4ccccn34)C2)c1 [Compound 8q]	–	–	D4 activity [1]: much less active or inactive
COc1ccc(CN2CCO[C@H](COc3ccccc3)C2)cc1F [Compound 1, reference compound]	2130 mL/min/kg	–	Dyskinesia AIM (abnormal involuntary movement) scores [2]: dose-dependent reduction; Mouse liver microsome stability [3]: highly unstable; Plasma Protein Binding (%fu) hPPB [4]: 3.1 %fu; Major metabolic liability (metabolite ID) [5]: N-dealkylation; Human liver microsome stability [6]: highly unstable
Cc1cccc(CO[C@H]2CCCN(Cc3ncc4ccccn34)C2)n1 [Compound 8r]	–	–	D4 activity [1]: much less active or inactive
Cn1ncc2cc(CN3CCC(OCc4cccc(C(F)(F)F)c4)CC3)ccc21 [Compound 9w]	85.2 mL/min/kg	63.3 mL/min/kg	–
FC(F)(F)c1cccc(COC2CCN(Cc3cn4ccccc4n3)CC2)c1 [Compound 9c]	310 mL/min/kg	44.6 mL/min/kg	–
Cc1nc(CN2CCC(OCc3ccc(Cl)c(F)c3)CC2)c2ccccn12 [Compound 9j]	140 mL/min/kg	114 mL/min/kg	–
Cn1cnc2cc(CN3CCC(OCc4cccc(C(F)(F)F)c4)CC3)ccc21 [Compound 9p]	85.2 mL/min/kg	63.3 mL/min/kg	clearance [7]: 107 mL/min/kg
Fc1ccc(COC2CCN(Cc3ccc4[nH]cnc4c3)CC2)cc1F [Compound 9n]	93.9 mL/min/kg	< 20 mL/min/kg	clearance [7]: 235 mL/min/kg
COc1ccc(CN2CCC[C@H](OCc3cccc(F)c3)C2)cc1F [Compound 8a]	–	–	Selectivity against the other dopamine receptors [8]: selective
Fc1ccc(CO[C@H]2CCCN(Cc3cn4ccccc4n3)C2)cc1F [Compound 8i]	1400 mL/min/kg	689 mL/min/kg	–
COc1ccc(CN2CCC[C@@H](OCc3ccc(F)c(C)c3)C2)cc1F [Compound 8d]	–	–	Fold less active, (R)-enantiomer vs (S)-enantiomer at D4 [1]: 15 fold
Fc1cc(COC2CCN(Cc3ccc4[nH]cnc4c3)CC2)ccc1Cl [Compound 9l]	90.4 mL/min/kg	48.3 mL/min/kg	clearance [7]: 199 mL/min/kg
Cn1ncc2cc(CN3CCC(OCc4ccc(Cl)c(F)c4)CC3)ccc21 [Compound 9v]	85.3 mL/min/kg	42.7 mL/min/kg	–
FC(F)(F)c1cccc(COC2CCN(Cc3cc4ccc(Cl)cc4[nH]3)CC2)c1 [Compound 9z]	71.5 mL/min/kg	26.9 mL/min/kg	–
Cc1cc(NC(=O)CN2CCC(OCc3ccc(F)c(F)c3)CC2)ccc1F [Compound 11d]	306 mL/min/kg	49.5 mL/min/kg	Mouse liver microsome stability [3]: moderately stable; Selectivity against the other dopamine receptors [8]: selective for D4; Human liver microsome stability [6]: moderately stable; Mouse plasma stability [9]: not stable; Plasma stability (footnote symbol in mPPB column) ([9]; mouse plasma): c
Fc1cccc(COC2CCN(Cc3ncn4ccccc34)CC2)c1 [Compound 9h]	1260 mL/min/kg	340 mL/min/kg	Mouse liver microsome stability [3]: not as stable; Human liver microsome stability [6]: not as stable
Cc1c(Cl)cccc1NC(=O)CN1CCC(OCc2ccc(F)c(F)c2)CC1 [Compound 11a]	287 mL/min/kg	145 mL/min/kg	C0 [7]: 91 ng/mL; clearance [7]: 22 mL/min/kg; Selectivity against the other dopamine receptors [8]: selective for D4
Fc1ccc(COC2CCN(Cc3cc4ccc(Cl)cc4[nH]3)CC2)cc1F [Compound 9y]	83.2 mL/min/kg	23.5 mL/min/kg	C0 [7]: 36.9 ng/mL
FC(F)(F)c1cccc(COC2CCN(Cc3ccc4[nH]cnc4c3)CC2)c1 [Compound 9m]	76.4 mL/min/kg	32.9 mL/min/kg	–
Fc1cc(COC2CCN(Cc3cn4ccccc4n3)CC2)ccc1Cl [Compound 9d]	96.8 mL/min/kg	44.1 mL/min/kg	clearance [7]: 134 mL/min/kg
Cn1ncc2cc(CN3CCC(OCc4ccc(F)c(F)c4)CC3)ccc21 [Compound 9u]	104 mL/min/kg	–	clearance [7]: 140 mL/min/kg
COc1ccc(CN2CCC[C@H](OCc3ccc(F)c(F)c3)C2)cc1F [Compound 8b]	1260 mL/min/kg	272 mL/min/kg	–
Fc1ccc(COC2CCN(Cc3cn4ccccc4n3)CC2)cc1F [Compound 9b]	158 mL/min/kg	< 20 mL/min/kg	clearance [7]: 116 mL/min/kg; Mouse liver microsome stability [3]: modestly stable; Human liver microsome stability [6]: stable
Cc1nc(CN2CCC(OCc3cccc(C(F)(F)F)c3)CC2)c2ccccn12 [Compound 9i]	272 mL/min/kg	85.3 mL/min/kg	–
Fc1cc(COC2CCN(Cc3ncc4ccccn34)CC2)ccc1Cl [Compound 9e]	917 mL/min/kg	212 mL/min/kg	Mouse liver microsome stability [3]: not as stable; Human liver microsome stability [6]: not as stable
Fc1ccc(CO[C@H]2CCCN(Cc3ncn4ccccc34)C2)cc1F [Compound 8o]	5370 mL/min/kg	622 mL/min/kg	–
Fc1cccc(COC2CCN(Cc3cn4ccccc4n3)CC2)c1 [Compound 9a]	380 mL/min/kg	< 23.1 mL/min/kg	Fold improvement of D4 activity vs 3-O-derivative [1]: 10 fold; Mouse liver microsome stability [3]: modestly stable; Human liver microsome stability [6]: stable

Source: publication PMC8966054 (Bioorganic & medicinal chemistry letters, 2022)
